Source: ChEMBL document CHEMBL3758117, “Discovery of indeno[1,2-b]quinoxaline derivatives as potential anticancer agents” (Eur J Med Chem, 2016)
Active and inactive are the calls of the source. The calls are words filed in the database; no cut-off is given here.

Key:
Huh-7 [1] = test: Induction of apoptosis in human HuH7 cells assessed as downregulation of Bcl-2 expression at 1 to 10 uM after 24 hrs by Western blot analysis; assay type: functional, cell-based
Outline: (§1)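 Huh-7 cells were treated with DMSO or compound at 1, 5 and 10 μM for 24 h. Cells were lysed in NP-40 buffer with protease and phosphatase inhibitors, and protein was measured by Bradford. Lysate protein was resolved by SDS-PAGE and transferred to PVDF. Membranes were blocked in 5% milk, probed with primary antibodies for 2 h and secondary antibodies for 30 min, and detected by ECL, with β-actin as loading control.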

[2] = Cell cycle arrest in human HuH7 cells assessed as accumulation at S phase at 5 uM for 24 hrs by propidium iodide staining based flow cytometry (reference value: 11.4 +/- 2.4%); assay type: functional; settings: Huh-7
[3] = Cell cycle arrest in human HuH7 cells assessed as accumulation at G1 phase at 1 uM for 24 hrs by propidium iodide staining based flow cytometry (reference value: 62.1 +/- 1.4%); assay type: functional; settings: Huh-7
[4] = Cell cycle arrest in human HuH7 cells assessed as accumulation at subG1 phase at 1 uM for 24 hrs by propidium iodide staining based flow cytometry (reference value: 1.3 +/- 0.7%); assay type: functional; settings: Huh-7
[5] = Downregulation of cyclin A expression in human HuH7 cells at 1 to 10 uM after 24 hrs by immunoblot analysis; assay type: functional, cell-based; settings: Huh-7; outline: as §1
[6] = Effect on total protein expression of Akt in human HuH7 cells at 1 to 10 uM after 24 hrs by immunoblot analysis; assay type: cell-based; settings: huh-7, 24 h; outline: as §1
Escherichia coli = test: Binding affinity to Escherichia coli negative supercoiled pBR322 DNA at 10 uM after 12 hrs by ethidium bromide staining based agarose gel electrophoresis
Outline: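 Negatively supercoiled pBR322 (400 ng) in TE buffer pH 8.0 was incubated with compound at 10 μM for 12 h at room temperature. Loading buffer with sarkosyl was added. Samples were run on 1% agarose at 6 V/cm for 2.5 h in TAE pH 8.5, stained with ethidium bromide and photographed under UV.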

[7] = Cell cycle arrest in human HuH7 cells assessed as accumulation at S phase at 1 uM for 24 hrs by propidium iodide staining based flow cytometry (reference value: 11.4 +/- 2.4%); assay type: functional; settings: Huh-7
[8] = Cell cycle arrest in human HuH7 cells assessed as accumulation at G1 phase at 10 uM for 24 hrs by propidium iodide staining based flow cytometry (reference value: 62.1 +/- 1.4%); assay type: functional; settings: Huh-7
[9] = Cell cycle arrest in human HuH7 cells assessed as accumulation at G2/M phase at 5 uM for 24 hrs by propidium iodide staining based flow cytometry (reference value: 25.2 +/- 3.5%); assay type: functional; settings: Huh-7
[10] = target: T1, DNA topoisomerase 1 (Homo sapiens) (UniProt P11387); test: Inhibition of human DNA topoisomerase 1-mediated relaxation of supercoiled pBR322 DNA at 100 uM after 30 mins by ethidium bromide staining based agarose gel electrophoresis
T1 sequence (whole entry): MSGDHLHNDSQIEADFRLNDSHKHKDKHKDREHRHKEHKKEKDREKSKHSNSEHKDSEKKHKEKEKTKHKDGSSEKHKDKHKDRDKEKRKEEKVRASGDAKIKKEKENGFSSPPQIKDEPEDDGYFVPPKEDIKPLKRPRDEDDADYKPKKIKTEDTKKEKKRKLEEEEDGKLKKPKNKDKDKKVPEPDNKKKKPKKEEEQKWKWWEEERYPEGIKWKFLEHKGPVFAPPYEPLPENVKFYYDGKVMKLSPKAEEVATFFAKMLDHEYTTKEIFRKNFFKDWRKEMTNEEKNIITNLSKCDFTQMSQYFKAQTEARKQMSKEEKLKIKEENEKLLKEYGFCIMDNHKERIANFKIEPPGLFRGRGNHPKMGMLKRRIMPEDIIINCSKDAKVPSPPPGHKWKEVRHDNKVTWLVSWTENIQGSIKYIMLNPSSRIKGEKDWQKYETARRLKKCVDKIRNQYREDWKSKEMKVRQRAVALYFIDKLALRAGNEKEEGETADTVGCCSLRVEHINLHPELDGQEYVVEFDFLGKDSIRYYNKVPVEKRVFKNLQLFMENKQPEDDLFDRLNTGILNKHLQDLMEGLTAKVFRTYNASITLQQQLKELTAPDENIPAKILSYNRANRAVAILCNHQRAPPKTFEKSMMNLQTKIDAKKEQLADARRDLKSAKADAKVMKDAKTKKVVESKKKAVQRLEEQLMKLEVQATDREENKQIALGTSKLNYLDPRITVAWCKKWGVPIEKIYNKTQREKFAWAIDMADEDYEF
Outline: (§2)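 Human topo I or topo II (2 units) was reacted with 0.2 μg supercoiled pBR322 in 20 μl Tris-HCl pH 7.5 containing KCl, DTT, EDTA, MgCl2 and BSA, with DMSO held at 0.5%, for 30 min at 37°C. The reaction was stopped with SDS. Samples were run on 1% agarose in Tris-acetate/EDTA at 1.5 V/cm for 2-3 h and stained with ethidium bromide. Relaxation was quantified by densitometry of the supercoiled band area.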

MRC5 [11] = test: Selectivity index, ratio of IC50 for human MRC5 cells to IC50 for human PC3 cells; assay type: functional
Huh-7 [12] = test: Selectivity index, ratio of IC50 for human MRC5 cells to IC50 for human HuH7 cells; assay type: functional
[13] = Selectivity index, ratio of IC50 for human MRC5 cells to IC50 for human H1299 cells; assay type: functional
[14] = target: RAC-alpha serine/threonine-protein kinase (Homo sapiens) (UniProt P31749); test: Inhibition of AKT1 phosphorylation in human HuH7 cells at 1 to 10 uM after 24 hrs by immunoblot analysis; assay type: cell-based; settings: Huh-7; outline: as §1
[15] = Induction of apoptosis in human HuH7 cells assessed as upregulation of activated caspase 3 at 1 to 10 uM after 24 hrs by Western blot analysis; assay type: functional, cell-based; settings: Huh-7; outline: as §1
[16] = Cell cycle arrest in human HuH7 cells assessed as accumulation at sub G1 phase at 5 uM for 24 hrs by propidium iodide staining based flow cytometry (reference value: 1.3 +/- 0.7%); assay type: functional; settings: Huh-7
Huh-7 [17] = test: Induction of apoptosis in human HuH7 cells assessed as cell shrinkage at 5 uM after 24 hrs by light microscopy; assay type: functional, cell-based
MRC5 [18] = test: Selectivity index, ratio of IC50 for human MRC5 cells to IC50 for human MDA-MB-231 cells; assay type: functional
[19] = target: T1, DNA topoisomerase 1 (Homo sapiens); test: Inhibition of human DNA topoisomerase 1-mediated relaxation of supercoiled pBR322 DNA at 10 uM after 30 mins by ethidium bromide staining based agarose gel electrophoresis; outline: as §2
Huh-7 [20] = test: Induction of apoptosis in human HuH7 cells assessed as downregulation of PARP expression at 1 to 10 uM after 24 hrs by Western blot analysis; assay type: functional, cell-based; outline: as §1
[21] = Antiproliferative activity against human HuH7 cells after 72 hrs by XTT assay; assay type: functional, cell-based; settings: Huh-7, 72 h
Outline: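 Cells kept as monolayers in DMEM with 10% FBS, penicillin, streptomycin and amphotericin at 37°C, 5% CO2. Seeded at 5 x 10³ cells/well and exposed to compound for 72 h in medium with 10% FBS. XTT plus electron-coupling reagent added, 4 h at 37°C, absorbance read at 492 nm. Percent of control growth uses mean absorbance (n = 3). The 50% value is taken from the linear portion of the curve.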

Chain of RAC-alpha serine/threonine-protein kinase (Homo sapiens) (P31749 whole entry): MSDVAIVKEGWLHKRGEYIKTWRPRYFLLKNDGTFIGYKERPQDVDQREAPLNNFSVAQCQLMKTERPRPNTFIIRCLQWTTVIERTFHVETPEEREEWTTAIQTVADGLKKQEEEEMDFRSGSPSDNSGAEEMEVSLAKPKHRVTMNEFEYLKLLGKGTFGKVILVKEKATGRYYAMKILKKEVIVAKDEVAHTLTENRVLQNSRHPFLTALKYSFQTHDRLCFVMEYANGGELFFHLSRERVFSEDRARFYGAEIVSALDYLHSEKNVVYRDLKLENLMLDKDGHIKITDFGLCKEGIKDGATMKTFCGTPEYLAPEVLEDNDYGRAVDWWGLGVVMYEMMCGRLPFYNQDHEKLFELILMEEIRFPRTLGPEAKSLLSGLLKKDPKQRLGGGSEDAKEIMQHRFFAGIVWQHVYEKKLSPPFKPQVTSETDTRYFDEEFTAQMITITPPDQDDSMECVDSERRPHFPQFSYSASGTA

Compound: CN(C)CCCNC(=O)c1cccc2nc3c(nc12)-c1ccccc1/C3=N\OCCCN(C)C.Cl
- Activity (Huh-7 [1]): Dose-dependent effect
- Activity [2]: 30.5%
- Activity [3]: 55.3%
- Activity [4]: 3.8%
- Activity [5]: Active
- Activity [6]: Non-toxic
- Activity (Escherichia coli): Active
- Activity [7]: 21.6%
- Activity [8]: 30.4%
- Activity [9]: 22.9%
- topoisomerase 1 inhibition (active/inactive) [10]: Active
- Ratio IC50 (MRC5 [11]): 38.43
- Ratio IC50 (Huh-7 [12]): 49.23
- Ratio IC50 [13]: 5.45
- inhibition [14]: Active
- Activity [15]: Dose-dependent effect
- Activity [16]: 11.5%
- Activity (Huh-7 [17]): Active
- Ratio IC50 (MRC5 [18]): 36.22
- inhibition [19]: Active
- Activity (Huh-7 [20]): Dose-dependent effect
- IC50 [21]: 640 nM
